Results taken from ChEMBL document CHEMBL3392996, “Non-transpeptidase binding arylthioether β-lactams active against Mycobacterium tuberculosis and Moraxella catarrhalis” (2015).
Values after ≈ are worked out from the molar mass of the structure shown. Active and inactive are the calls of the source. No cut-off for these calls is given here.

What was measured:
Moraxella catarrhalis [1] = test: Antimicrobial activity against Moraxella catarrhalis clinical isolates incubated for 48 hrs by microdilution broth method; assay type: functional
Outline: (§1)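 Stocks in DMSO were diluted at least 10-fold into Mueller-Hinton broth, then 2-fold serially diluted in MH from 500 to 15.6 μg/ml. Bacteria were added, with DMSO-only dilution controls, and incubated at 37 °C for 48 h. Growth was scored at 24 and 48 h. MIC was the lowest concentration with no growth. Run in quadruplicate.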

Moraxella catarrhalis [2] = test: Bactericidal activity against Moraxella catarrhalis clinical isolates incubated for 48 hrs by microdilution broth method and standard plating method; assay type: functional
Outline: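 Broth microdilution in Mueller-Hinton broth, 2-fold series from 500 to 15.6 μg/ml, with DMSO-only controls, 37 °C for 48 h. Wells showing no growth were plated (10 μL) on MH agar. MBC was the lowest concentration giving no growth on plating. Run in quadruplicate.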

[3] = system: Mycobacterium tuberculosis; test: Antimicrobial activity against Mycobacterium tuberculosis H37Rv incubated for 48 hrs by microdilution broth method; assay type: functional
Staphylococcus aureus = test: Antimicrobial activity against Staphylococcus aureus ATCC 25923 incubated for 48 hrs by microdilution broth method; assay type: functional, organism-based; outline: as §1
Escherichia coli [4] = test: Antimicrobial activity against Escherichia coli ATCC 25922 incubated for 48 hrs by microdilution broth method; assay type: functional, organism-based; outline: as §1
Enterococcus faecalis = test: Antimicrobial activity against Enterococcus faecalis ATCC 29212 incubated for 48 hrs by microdilution broth method; assay type: functional, organism-based; outline: as §1
Pseudomonas aeruginosa = test: Antimicrobial activity against Pseudomonas aeruginosa ATCC 27853 incubated for 48 hrs by microdilution broth method; assay type: functional, organism-based; outline: as §1
Escherichia coli [5] = test: Antimicrobial activity against broad spectrum beta-lactamase producing Escherichia coli MISC 206 incubated for 48 hrs by microdilution broth method; assay type: functional, organism-based; outline: as §1
Escherichia coli [6] = test: Antimicrobial activity against broad spectrum beta-lactamase producing Escherichia coli GB 8 incubated for 48 hrs by microdilution broth method; assay type: functional, organism-based; outline: as §1
Escherichia coli [7] = test: Antimicrobial activity against extended spectrum beta-lactamase producing Escherichia coli MISC 262 incubated for 48 hrs by microdilution broth method; assay type: functional, organism-based; outline: as §1
Citrobacter freundii [8] = test: Antimicrobial activity against extended spectrum beta-lactamase producing Citrobacter freundii Citro 314 incubated for 48 hrs by microdilution broth method; assay type: functional, organism-based; outline: as §1
Klebsiella pneumoniae [9] = test: Antimicrobial activity against AmpC producing Klebsiella pneumoniae MISC 304 incubated for 48 hrs by microdilution broth method; assay type: functional, organism-based; outline: as §1
Klebsiella pneumoniae [10] = test: Antimicrobial activity against AmpC producing Klebsiella pneumoniae KLEB 249 incubated for 48 hrs by microdilution broth method; assay type: functional, organism-based; outline: as §1
Citrobacter freundii [11] = test: Antimicrobial activity against AmpC producing Citrobacter freundii CITRO 21 incubated for 48 hrs by microdilution broth method; assay type: functional, organism-based; outline: as §1
[12] = system: Stenotrophomonas maltophilia; test: Antimicrobial activity against metallo beta-lactamases producing Stenotrophomonas maltophilia GM24 incubated for 48 hrs by microdilution broth method; assay type: functional, organism-based; outline: as §1
Acinetobacter baumannii [13] = test: Antimicrobial activity against extended spectrum beta-lactamase and carbapenemase producing Acinetobacter baumannii L185 incubated for 48 hrs by microdilution broth method; assay type: functional, organism-based; outline: as §1
Acinetobacter baumannii [14] = test: Antimicrobial activity against extended spectrum beta-lactamase and carbapenemase producing Acinetobacter baumannii L186 incubated for 48 hrs by microdilution broth method; assay type: functional, organism-based; outline: as §1
Acinetobacter baumannii [15] = test: Antimicrobial activity against extended spectrum beta-lactamase and carbapenemase producing Acinetobacter baumannii L187 incubated for 48 hrs by microdilution broth method; assay type: functional, organism-based; outline: as §1
Klebsiella pneumoniae [16] = test: Antimicrobial activity against extended spectrum beta-lactamase and carbapenemase producing Klebsiella pneumoniae KPC L133 incubated for 48 hrs by microdilution broth method; assay type: functional, organism-based; outline: as §1
Klebsiella pneumoniae [17] = test: Antimicrobial activity against extended spectrum beta-lactamase and carbapenemase producing Klebsiella pneumoniae ESBL L174 incubated for 48 hrs by microdilution broth method; assay type: functional, organism-based; outline: as §1
Escherichia coli [18] = test: Antimicrobial activity against extended spectrum beta-lactamase and carbapenemase producing Escherichia coli ESBL L108 incubated for 48 hrs by microdilution broth method; assay type: functional, organism-based; outline: as §1
Escherichia coli [19] = test: Antimicrobial activity against extended spectrum beta-lactamase and carbapenemase producing Escherichia coli ESBL L109 incubated for 48 hrs by microdilution broth method; assay type: functional, organism-based; outline: as §1

O=C1CC(Sc2cccc(C(F)(F)F)c2)N1C(=O)NCc1ccccc1 (racemic)
MIC (Moraxella catarrhalis [1]): 3.12 µg/mL (≈ 8.22 µM)
MBC (Moraxella catarrhalis [2]): 6.25 µg/mL (≈ 16.4 µM)
MIC [3]: 25 µg/mL (≈ 65.7 µM)
MIC (Staphylococcus aureus): inactive
MIC (Escherichia coli [4]): inactive
MIC (Enterococcus faecalis): inactive
MIC (Pseudomonas aeruginosa): inactive
MIC (Escherichia coli [5]): inactive
MIC (Escherichia coli [6]): inactive
MIC (Escherichia coli [7]): inactive
MIC (Citrobacter freundii [8]): inactive
MIC (Klebsiella pneumoniae [9]): inactive
MIC (Klebsiella pneumoniae [10]): inactive
MIC (Citrobacter freundii [11]): inactive
MIC [12]: inactive
MIC (Acinetobacter baumannii [13]): inactive
MIC (Acinetobacter baumannii [14]): inactive
MIC (Acinetobacter baumannii [15]): inactive
MIC (Klebsiella pneumoniae [16]): inactive
MIC (Klebsiella pneumoniae [17]): inactive
MIC (Escherichia coli [18]): inactive
MIC (Escherichia coli [19]): inactive

O=C1CC(Sc2cc(C(F)(F)F)cc(C(F)(F)F)c2)N1C(=O)NCc1ccccc1 (racemic)
MIC (Moraxella catarrhalis [1]): 6.25 µg/mL (≈ 13.9 µM)
MBC (Moraxella catarrhalis [2]): 6.25 µg/mL (≈ 13.9 µM)
MIC [3]: 6.25 µg/mL (≈ 13.9 µM)
MIC (Staphylococcus aureus): inactive
MIC (Escherichia coli [4]): inactive
MIC (Enterococcus faecalis): inactive
MIC (Pseudomonas aeruginosa): inactive
MIC (Escherichia coli [5]): inactive
MIC (Escherichia coli [6]): inactive
MIC (Escherichia coli [7]): inactive
MIC (Citrobacter freundii [8]): inactive
MIC (Klebsiella pneumoniae [9]): inactive
MIC (Klebsiella pneumoniae [10]): inactive
MIC (Citrobacter freundii [11]): inactive
MIC [12]: inactive
MIC (Acinetobacter baumannii [13]): inactive
MIC (Acinetobacter baumannii [14]): inactive
MIC (Acinetobacter baumannii [15]): inactive
MIC (Klebsiella pneumoniae [16]): inactive
MIC (Klebsiella pneumoniae [17]): inactive
MIC (Escherichia coli [18]): inactive
MIC (Escherichia coli [19]): inactive

O=C1CC(Sc2ccc(C(F)(F)F)cc2)N1C(=O)NCc1ccccc1 (racemic)
MIC (Moraxella catarrhalis [1]): 1.62 µg/mL (≈ 4.27 µM)
MBC (Moraxella catarrhalis [2]): 12.5 µg/mL (≈ 32.9 µM)
MIC [3]: 12.5 µg/mL (≈ 32.9 µM)
MIC (Staphylococcus aureus): inactive
MIC (Escherichia coli [4]): inactive
MIC (Enterococcus faecalis): inactive
MIC (Pseudomonas aeruginosa): inactive
MIC (Escherichia coli [5]): inactive
MIC (Escherichia coli [6]): inactive
MIC (Escherichia coli [7]): inactive
MIC (Citrobacter freundii [8]): inactive
MIC (Klebsiella pneumoniae [9]): inactive
MIC (Klebsiella pneumoniae [10]): inactive
MIC (Citrobacter freundii [11]): inactive
MIC [12]: inactive
MIC (Acinetobacter baumannii [13]): inactive
MIC (Acinetobacter baumannii [14]): inactive
MIC (Acinetobacter baumannii [15]): inactive
MIC (Klebsiella pneumoniae [16]): inactive
MIC (Klebsiella pneumoniae [17]): inactive
MIC (Escherichia coli [18]): inactive
MIC (Escherichia coli [19]): inactive

O=C1CC(Sc2ccc(F)c(F)c2)N1C(=O)NCc1ccccc1 (racemic)
MIC (Moraxella catarrhalis [1]): 12.5 µg/mL (≈ 35.9 µM)
MBC (Moraxella catarrhalis [2]): 25 µg/mL (≈ 71.8 µM)
MIC [3]: 6.25 µg/mL (≈ 17.9 µM)
MIC (Staphylococcus aureus): inactive
MIC (Escherichia coli [4]): inactive
MIC (Enterococcus faecalis): inactive
MIC (Pseudomonas aeruginosa): inactive
MIC (Escherichia coli [5]): inactive
MIC (Escherichia coli [6]): inactive
MIC (Escherichia coli [7]): inactive
MIC (Citrobacter freundii [8]): inactive
MIC (Klebsiella pneumoniae [9]): inactive
MIC (Klebsiella pneumoniae [10]): inactive
MIC (Citrobacter freundii [11]): inactive
MIC [12]: inactive
MIC (Acinetobacter baumannii [13]): inactive
MIC (Acinetobacter baumannii [14]): inactive
MIC (Acinetobacter baumannii [15]): inactive
MIC (Klebsiella pneumoniae [16]): inactive
MIC (Klebsiella pneumoniae [17]): inactive
MIC (Escherichia coli [18]): inactive
MIC (Escherichia coli [19]): inactive

O=C1CC(Sc2ccccc2)N1C(=O)NCc1ccccc1 (racemic)
MIC (Moraxella catarrhalis [1]): 12.5 µg/mL (≈ 40 µM)
MBC (Moraxella catarrhalis [2]): 12.5 µg/mL (≈ 40 µM)
MIC [3]: 6.25 µg/mL (≈ 20 µM)
MIC (Staphylococcus aureus): inactive
MIC (Escherichia coli [4]): inactive
MIC (Enterococcus faecalis): inactive
MIC (Pseudomonas aeruginosa): inactive
MIC (Escherichia coli [5]): inactive
MIC (Escherichia coli [6]): inactive
MIC (Escherichia coli [7]): inactive
MIC (Citrobacter freundii [8]): inactive
MIC (Klebsiella pneumoniae [9]): inactive
MIC (Klebsiella pneumoniae [10]): inactive
MIC (Citrobacter freundii [11]): inactive
MIC [12]: inactive
MIC (Acinetobacter baumannii [13]): inactive
MIC (Acinetobacter baumannii [14]): inactive
MIC (Acinetobacter baumannii [15]): inactive
MIC (Klebsiella pneumoniae [16]): inactive
MIC (Klebsiella pneumoniae [17]): inactive
MIC (Escherichia coli [18]): inactive
MIC (Escherichia coli [19]): inactive
